Non-standard residues stand in square brackets, D forms with d. Residues, ends and D or L forms follow the SMILES beside them. *: point of attachment. DTPA = O=C(O)CN(CCN(CC(=O)O)CC(=O)O)CCN(CC(=O)O)CC(=O)*; Orn = NCCC[C@H](N)C(=O)O; 2Furoyl = O=C(c1ccco1)*
Assays:
[1] = target: T1, PAR2 (Homo sapiens, UniProt P55085); type: binding; conditions: 16HBE14o- cells, against 300 nM 2-f-LIGRLO-dtpa
T1 sequence (P55085 26-397): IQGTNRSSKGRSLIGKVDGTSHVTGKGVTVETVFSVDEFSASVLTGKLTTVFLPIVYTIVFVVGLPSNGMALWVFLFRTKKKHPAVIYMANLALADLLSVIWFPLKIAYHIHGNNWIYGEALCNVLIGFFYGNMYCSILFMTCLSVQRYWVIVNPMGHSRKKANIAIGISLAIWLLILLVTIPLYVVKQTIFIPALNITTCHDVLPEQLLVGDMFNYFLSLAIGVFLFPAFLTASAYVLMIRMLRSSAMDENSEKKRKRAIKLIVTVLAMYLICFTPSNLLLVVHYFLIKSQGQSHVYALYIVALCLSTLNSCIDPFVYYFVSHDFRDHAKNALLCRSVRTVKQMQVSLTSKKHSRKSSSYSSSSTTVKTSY
How it was run: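 Live 16HBE14o- cells grown to confluence (37°C, 5% CO2) on BSA/collagen I/fibronectin-coated 96-well plates. Cells were blocked 75 min in 2% BSA in HEPES-buffered HBSS pH 7.4, then given 45 min at 25°C with 300 nM Eu-DTPA-labelled PAR2 agonist plus competitor at 1 nM–600 µM. Three EDTA/Tween/BSA washes followed, then DELFIA enhancement for 40–45 min. Eu TRF read at ex 340/em 615 nm with 400 µs delay. Apparent IC50 from n ≥ 3 per concentration in ≥2 independent plates.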

[2] = tested on: control vector-transfected (kNRK) rat kidney cells; experiment: Ca2+ signaling in control vector-transfected kNRK cells; type: cell-based
How it was run: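 Kirsten virus-transformed normal rat kidney cells (low PAR2 expression) transfected with control vector were run alongside PAR2-transfected kNRK cells. [Ca2+]i was imaged by digital microscopy as for the bronchial epithelial cells, scoring the percentage of cells responding within the 3 min run. Comparison was to matched control, n ≥ 4.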

[3] = target: T1, PAR2; experiment: xCELLigence Real Time Cell Analyzer; type: cell-based; conditions: 16HBE14o- cells
[4] = target: T1, PAR2; experiment: MAPK signaling, immunoblot of pERK/tERK; type: cell-based; conditions: 16HBE14o- cells, 5 min exposure, concentration response 1-10 µM
How it was run: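 16HBE14o- cells exposed 5 min to test compound at 1–10 µM. ERK1/2 phosphorylation measured by immunoblot as pERK relative to total ERK. Values were compared with matching HBSS control.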

[5] = target: T1, PAR2; experiment: Ca2+ signaling by digital imaging microscopy in 16HBE14o- cells; type: cell-based; conditions: 5 µM
How it was run: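 Human bronchial epithelial 16HBE14o- cells (high PAR2 expression) imaged by digital microscopy for [Ca2+]i changes in individual cells over a 3 min run after agonist addition. Concentration response 0.5–25 µM. Read-out: time course of [Ca2+]i rise and percentage of cells in the field responding within 3 min. Each concentration had 3–9 experiments.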

Molecule | competition for PAR2 binding (in words) [1] | percentage of cells with Ca2+ signaling ([2]; 2.5 µM) | percentage of cells with Ca2+ signaling ([2]; 5 µM) | concentration that stimulated a maximum Cell Index ([3]; RTCA) | agonist properties in the RTCA physiological response assay ([3]; acute (10 min) and long-term (4 h) time points) | concentration inducing a significant increase in pERK/tERK compared with control [4] | concentration of peak (maximum) pERK/tERK activation [4] | time to initial increase in [Ca2+]i [5]
3-indoleacetyl-LIGRL-NH2 [3-ia-LIGRL] | displayed limited binding |  |  |  |  |  |  | 
CC[C@H](C)[C@H](NC(=O)[C@H](CC(C)C)NC(=O)c1ccco1)C(=O)NCC(=O)N[C@@H](CCCNC(=N)N)C(=O)N[C@@H](CC(C)C)C(=O)N[C@@H](CCCNC(=O)CN(CCN(CCN(CC(=O)O)CC(=O)O)CC(=O)O)CC(=O)O)C(N)=O [2-f-LIGRLO-dtpa, 2-furoyl-LIGRLO-(diethylenetriaminepentaacetic acid)-NH2] (2Furoyl-LIGRL[Orn](DTPA)-NH2) |  | 0.42% ± 0.42 | 2.98% ± 0.09 | 2.5 µM | full agonist properties | 2.5 µM | 10 µM | ≤ 30 s

From PMC3556274 (Bioconjugate chemistry, 2012)
